{"source": "ChEMBL document CHEMBL4359830", "about": "“Discovery and structure-activity relationship of novel diphenylthiazole derivatives as BTK inhibitor with potent activity against B cell lymphoma cell lines” (Eur J Med Chem, 2019)", "key": {"Ramos [1]": {"test_system": "Ramos", "test": "Antiproliferative activity against human Ramos cells at 40 uM measured after 72 hrs by CCK-8 assay relative to control", "format": "functional", "settings": "Homo sapiens, Ramos, 72 h", "method_in_brief": "(§1)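 Ramos or Raji cells in RPMI-1640 with 10% FBS and 1% penicillin-streptomycin at 37 °C, 5% CO2. Seeded at 2000–3000 cells/well one day before compound addition. Exposure 72 h, then CCK-8 with absorbance at 450 nm. […] Single-point inhibition at 40 µM reported as mean ± standard deviation.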"}, "Ramos [2]": {"test_system": "Ramos", "test": "Antiproliferative activity against human Ramos cells measured after 72 hrs by CCK-8 assay", "format": "functional, cell-based", "method_in_brief": "as §1"}, "Raji [3]": {"test_system": "Raji", "test": "Antiproliferative activity against human Raji cells at 40 uM measured after 72 hrs by CCK-8 assay relative to control", "format": "functional", "settings": "Homo sapiens, Raji, 72 h", "method_in_brief": "as §1"}, "Raji [4]": {"test_system": "Raji", "test": "Antiproliferative activity against human Raji cells measured after 72 hrs by CCK-8 assay", "format": "functional, cell-based", "method_in_brief": "as §1"}, "[5]": {"target": "Tyrosine-protein kinase BTK (Homo sapiens, UniProt Q06187, C481S)", "sequence (Q06187 2-659 C481S limits assumed)": "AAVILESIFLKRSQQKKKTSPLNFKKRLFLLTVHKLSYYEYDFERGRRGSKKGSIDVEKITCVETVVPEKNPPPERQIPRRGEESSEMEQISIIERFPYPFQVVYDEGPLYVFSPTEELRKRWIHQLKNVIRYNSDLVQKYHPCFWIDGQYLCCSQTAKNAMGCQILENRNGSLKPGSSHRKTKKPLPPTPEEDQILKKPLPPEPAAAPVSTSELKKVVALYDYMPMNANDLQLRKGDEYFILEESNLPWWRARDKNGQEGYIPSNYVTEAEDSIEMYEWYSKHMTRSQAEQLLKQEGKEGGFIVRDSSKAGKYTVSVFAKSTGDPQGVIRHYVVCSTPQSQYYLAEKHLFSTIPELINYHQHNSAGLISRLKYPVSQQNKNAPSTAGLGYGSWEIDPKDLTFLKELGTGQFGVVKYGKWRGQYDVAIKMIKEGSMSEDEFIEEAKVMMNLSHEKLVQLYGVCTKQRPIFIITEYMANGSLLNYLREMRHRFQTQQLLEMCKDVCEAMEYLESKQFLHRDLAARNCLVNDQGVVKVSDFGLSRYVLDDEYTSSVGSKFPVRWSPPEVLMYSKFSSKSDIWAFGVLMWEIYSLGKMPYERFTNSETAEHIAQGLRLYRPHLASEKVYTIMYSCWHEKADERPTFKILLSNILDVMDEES", "test": "Inhibition of human recombinant full length N-terminal His tagged BTK C481S mutant expressed in baculovirus infected Sf9 cells using poly (Glu,Tyr) 4:1 as substrate measured after 60 mins in presence of ATP by ADP-Glo kinase assay"}, "Ramos [6]": {"test_system": "Ramos", "test": "Induction of apoptosis in human Ramos cells assessed as late apoptotic cells at 0.1 uM measured after 15 mins by Annexin-V-APC staining-based flow cytometric analysis (reference value: 1.85 %)", "format": "functional"}, "Ramos [7]": {"test_system": "Ramos", "test": "Induction of apoptosis in human Ramos cells assessed as necrotic cells at 0.1 uM measured after 15 mins by Annexin-V-APC staining-based flow cytometric analysis (reference value: 1.50 %)", "format": "functional"}, "Ramos [8]": {"test_system": "Ramos", "test": "Induction of apoptosis in human Ramos cells assessed as viable cells at 1 uM measured after 15 mins by Annexin-V-APC staining-based flow cytometric analysis (reference value: 96.5 %)", "format": "functional", "settings": "0.25 h, read-out: Activity"}, "Ramos [9]": {"test_system": "Ramos", "test": "Induction of apoptosis in human Ramos cells assessed as viable cells at 3 uM measured after 15 mins by Annexin-V-APC staining-based flow cytometric analysis (reference value: 96.5 %)", "format": "functional", "settings": "0.25 h, read-out: Activity"}, "Ramos [10]": {"test_system": "Ramos", "test": "Induction of apoptosis in human Ramos cells assessed as necrotic cells at 3 uM measured after 15 mins by Annexin-V-APC staining-based flow cytometric analysis (reference value: 1.50 %)", "format": "functional"}, "Ramos [11]": {"test_system": "Ramos", "test": "Induction of apoptosis in human Ramos cells assessed as viable cells at 5 uM measured after 15 mins by Annexin-V-APC staining-based flow cytometric analysis (reference value: 96.5 %)", "format": "functional", "settings": "Homo sapiens, Ramos, 0.25 h; read-out: Activity"}, "Ramos [12]": {"test_system": "Ramos", "test": "Induction of apoptosis in human Ramos cells assessed as early apoptotic cells at 5 uM measured after 15 mins by Annexin-V-APC staining-based flow cytometric analysis (reference value: 0.14 %)", "format": "functional"}, "Ramos [13]": {"test_system": "Ramos", "test": "Induction of apoptosis in human Ramos cells assessed as late apoptotic cells at 5 uM measured after 15 mins by Annexin-V-APC staining-based flow cytometric analysis (reference value: 1.85 %)", "format": "functional"}, "Raji [14]": {"test_system": "Raji", "test": "Induction of apoptosis in human Raji cells assessed as early apoptotic cells at 0.1 uM measured after 15 mins by Annexin-V-APC staining-based flow cytometric analysis (reference value: 0.021 %)", "format": "functional"}, "Raji [15]": {"test_system": "Raji", "test": "Induction of apoptosis in human Raji cells assessed as late apoptotic cells at 0.1 uM measured after 15 mins by Annexin-V-APC staining-based flow cytometric analysis (reference value: 0.57 %)", "format": "functional"}, "Raji [16]": {"test_system": "Raji", "test": "Induction of apoptosis in human Raji cells assessed as necrotic cells at 0.1 uM measured after 15 mins by Annexin-V-APC staining-based flow cytometric analysis (reference value: 1.87 %)", "format": "functional"}, "Raji [17]": {"test_system": "Raji", "test": "Induction of apoptosis in human Raji cells assessed as viable cells at 1 uM measured after 15 mins by Annexin-V-APC staining-based flow cytometric analysis (reference value: 97.5 %)", "format": "functional", "settings": "0.25 h, read-out: Activity"}, "Raji [18]": {"test_system": "Raji", "test": "Induction of apoptosis in human Raji cells assessed as early apoptotic cells at 3 uM measured after 15 mins by Annexin-V-APC staining-based flow cytometric analysis (reference value: 0.021 %)", "format": "functional"}, "Ramos [19]": {"test_system": "Ramos", "test": "Cell cycle arrest in human Ramos cells assessed as accumulation at G0/G1 phase at 1 uM measured after 48 hrs by propidium iodide/RNase staining based flow cytometric analysis (reference value: 37.66 %)", "format": "functional"}, "Ramos [20]": {"test_system": "Ramos", "test": "Cell cycle arrest in human Ramos cells assessed as accumulation at G2/M phase at 1 uM measured after 48 hrs by propidium iodide/RNase staining based flow cytometric analysis (reference value: 5.98 %)", "format": "functional"}, "Ramos [21]": {"test_system": "Ramos", "test": "Cell cycle arrest in human Ramos cells assessed as accumulation at G0/G1 phase at 5 uM measured after 48 hrs by propidium iodide/RNase staining based flow cytometric analysis (reference value: 37.66 %)", "format": "functional"}, "Ramos [22]": {"test_system": "Ramos", "test": "Cell cycle arrest in human Ramos cells assessed as accumulation at S phase at 5 uM measured after 48 hrs by propidium iodide/RNase staining based flow cytometric analysis (reference value: 56.35 %)", "format": "functional"}, "Ramos [23]": {"test_system": "Ramos", "test": "Cell cycle arrest in human Ramos cells assessed as accumulation at G2/M phase at 5 uM measured after 48 hrs by propidium iodide/RNase staining based flow cytometric analysis (reference value: 5.98 %)", "format": "functional"}, "Raji [24]": {"test_system": "Raji", "test": "Cell cycle arrest in human Raji cells assessed as accumulation at G0/G1 phase at 0.1 uM measured after 48 hrs by propidium iodide/RNase staining based flow cytometric analysis (reference value: 48.68 %)", "format": "functional"}, "Raji [25]": {"test_system": "Raji", "test": "Cell cycle arrest in human Raji cells assessed as accumulation at S phase at 0.1 uM measured after 48 hrs by propidium iodide/RNase staining based flow cytometric analysis (reference value: 33.18 %)", "format": "functional"}, "Raji [26]": {"test_system": "Raji", "test": "Cell cycle arrest in human Raji cells assessed as accumulation at S phase at 1 uM measured after 48 hrs by propidium iodide/RNase staining based flow cytometric analysis (reference value: 33.18 %)", "format": "functional"}, "Raji [27]": {"test_system": "Raji", "test": "Cell cycle arrest in human Raji cells assessed as accumulation at G2/M phase at 1 uM measured after 48 hrs by propidium iodide/RNase staining based flow cytometric analysis (reference value: 18.14 %)", "format": "functional"}, "Raji [28]": {"test_system": "Raji", "test": "Cell cycle arrest in human Raji cells assessed as accumulation at S phase at 5 uM measured after 48 hrs by propidium iodide/RNase staining based flow cytometric analysis (reference value: 33.18 %)", "format": "functional"}, "Raji [29]": {"test_system": "Raji", "test": "Cell cycle arrest in human Raji cells assessed as accumulation at G2/M phase at 5 uM measured after 48 hrs by propidium iodide/RNase staining based flow cytometric analysis (reference value: 18.14 %)", "format": "functional"}, "[30]": {"target": "T1, Tyrosine-protein kinase BTK (Homo sapiens, UniProt Q06187)", "T1 sequence (Q06187 whole entry)": "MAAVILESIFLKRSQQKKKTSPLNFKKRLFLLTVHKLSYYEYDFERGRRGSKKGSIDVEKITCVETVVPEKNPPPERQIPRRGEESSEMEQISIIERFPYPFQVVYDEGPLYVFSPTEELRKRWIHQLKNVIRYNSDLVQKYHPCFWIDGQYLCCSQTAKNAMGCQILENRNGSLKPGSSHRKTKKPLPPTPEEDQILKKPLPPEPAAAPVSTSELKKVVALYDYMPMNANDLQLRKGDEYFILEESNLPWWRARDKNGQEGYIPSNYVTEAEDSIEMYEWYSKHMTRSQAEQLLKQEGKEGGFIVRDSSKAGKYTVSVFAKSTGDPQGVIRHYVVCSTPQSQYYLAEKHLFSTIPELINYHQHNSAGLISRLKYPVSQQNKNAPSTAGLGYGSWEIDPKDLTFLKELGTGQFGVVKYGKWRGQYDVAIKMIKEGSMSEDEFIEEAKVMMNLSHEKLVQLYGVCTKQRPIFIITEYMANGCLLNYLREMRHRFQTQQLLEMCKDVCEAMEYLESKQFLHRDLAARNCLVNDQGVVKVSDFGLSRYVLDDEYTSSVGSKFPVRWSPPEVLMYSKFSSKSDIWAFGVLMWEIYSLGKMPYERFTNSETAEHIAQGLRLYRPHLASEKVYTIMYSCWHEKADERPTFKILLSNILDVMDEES", "test": "Inhibition of BTK in anti-IgM-stimulated human Raji cells assessed as decrease in auto-phosphorylation at Y223 residue at 5 uM after 48 hrs by Western blot analysis", "format": "cell-based", "method_in_brief": "(§2)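 Cells were stimulated with anti-IgM and exposed to serial dilutions for 48 h. Lysis was in 2× Laemmli buffer with 2.5% β-mercaptoethanol at 4 °C for 15 min, then boiling for 5 min. Proteins were separated on 10% SDS-PAGE and moved to nitrocellulose. Blots were probed overnight (12–18 h, 4 °C) with phospho-BTK Tyr223, phospho-PLCγ2 Tyr1217 and β-actin antibodies (1:1000), then anti-rabbit HRP, with chemiluminescent detection.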"}, "[31]": {"target": "T1, Tyrosine-protein kinase BTK", "test": "Inhibition of BTK in anti-IgM-stimulated human Raji cells assessed as decrease in auto-phosphorylation at Y223 residue after 48 hrs by Western blot analysis", "format": "cell-based", "method_in_brief": "as §2"}}, "note": "Activity calls are given as the source filed them. The calls are words filed in the database; no cut-off is given here."}
{"smiles": "CN1CCN(c2ccc(Nc3nc(-c4cccc(NC(=O)c5ccc(F)c(Cl)c5)c4)sc3C(N)=O)cc2)CC1", "values": [{"measurement": "inhibition at 40 µM", "setting": "Ramos [1]", "value": 97.5, "unit": "%"}, {"measurement": "IC50", "setting": "Ramos [2]", "value": 4.83, "unit": "µM"}, {"measurement": "inhibition at 40 µM", "setting": "Raji [3]", "value": 94.4, "unit": "%"}, {"measurement": "IC50", "setting": "Raji [4]", "value": 6.23, "unit": "µM"}, {"measurement": "IC50", "setting": "[5]", "value": 0.061, "unit": "µM"}, {"measurement": "Activity", "setting": "Ramos [6]", "value": 1.88, "unit": "%"}, {"measurement": "Activity", "setting": "Ramos [7]", "value": 1.61, "unit": "%"}, {"measurement": "viability at 1 µM", "setting": "Ramos [8]", "value": 95.7, "unit": "%"}, {"measurement": "viability at 3 µM", "setting": "Ramos [9]", "value": 87.3, "unit": "%"}, {"measurement": "Activity", "setting": "Ramos [10]", "value": 6.17, "unit": "%"}, {"measurement": "viability at 5 µM", "setting": "Ramos [11]", "value": 1.55, "unit": "%"}, {"measurement": "Activity", "setting": "Ramos [12]", "value": 0.28, "unit": "%"}, {"measurement": "Activity", "setting": "Ramos [13]", "value": 72.4, "unit": "%"}, {"measurement": "Activity", "setting": "Raji [14]", "value": 0.01, "unit": "%"}, {"measurement": "Activity", "setting": "Raji [15]", "value": 0.44, "unit": "%"}, {"measurement": "Activity", "setting": "Raji [16]", "value": 1.76, "unit": "%"}, {"measurement": "viability at 1 µM", "setting": "Raji [17]", "value": 97.6, "unit": "%"}, {"measurement": "Activity", "setting": "Raji [18]", "value": 0, "unit": "%"}, {"measurement": "Activity", "setting": "Ramos [19]", "value": 55.48, "unit": "%"}, {"measurement": "Activity", "setting": "Ramos [20]", "value": 11.39, "unit": "%"}, {"measurement": "Activity", "setting": "Ramos [21]", "value": 83.68, "unit": "%"}, {"measurement": "Activity", "setting": "Ramos [22]", "value": 14.14, "unit": "%"}, {"measurement": "Activity", "setting": "Ramos [23]", "value": 2.17, "unit": "%"}, {"measurement": "Activity", "setting": "Raji [24]", "value": 47.04, "unit": "%"}, {"measurement": "Activity", "setting": "Raji [25]", "value": 33.63, "unit": "%"}, {"measurement": "Activity", "setting": "Raji [26]", "value": 21.47, "unit": "%"}, {"measurement": "Activity", "setting": "Raji [27]", "value": 24.53, "unit": "%"}, {"measurement": "Activity", "setting": "Raji [28]", "value": 1.26, "unit": "%"}, {"measurement": "Activity", "setting": "Raji [29]", "value": 16.19, "unit": "%"}, {"measurement": "inhibition", "setting": "[30]", "value": "Active"}, {"measurement": "inhibition", "setting": "[31]", "value": "Dose-dependent effect"}]}
